One may read the inhibition in vivo as the share of the control response that was lost under treatment. By IC50 is commonly meant the midpoint of a concentration-inhibition curve. A higher IC50 goes with weaker potency.

The text below walks through data of ChEMBL document CHEMBL1949575, “Sclareol exhibits anti-inflammatory activity in both lipopolysaccharide-stimulated macrophages and the λ-carrageenan-induced paw edema model” (J Nat Prod, 2012).

In brackets after ≈: the same amount, converted by molar mass. Activity calls are given as the source filed them. The rule behind the calls is not given here.

Data set [1] has as its system Mus musculus. The data set is described as follows: Antiinflammatory activity in ICR mouse assessed as inhibition of carrageenan-induced COX2 protein expression in paw at 10 mg/kg, ip administered 30 mins before carrageenan challenge by Western blotting relative to control. Particulars: route intraperitoneal. In kind it is functional. The method in brief: (§1)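 Male ICR mice (18−25 g, n = 6 per group) given drug or saline i.p. 30 min before 50 μL of 1% carrageenan into the right hind paw plantar side. Paw soft tissue was homogenized in CHAPS buffer with protease inhibitors. About 30 μg protein run on 10% SDS-PAGE, immunoblotted for iNOS or COX-2, ECL detection, normalized to β-actin. Indomethacin 10 mg/kg as positive control.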

Data set [2] relates to RAW264.7. The data set is described as follows: Antiinflammatory activity in mouse RAW264.7 cells assessed as inhibition of LPS-induced nitric oxide production treated 1 hr before LPS challenge measured after 24 hrs by Griess method. In kind it is functional, cell-based. The method in brief:
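RAW264.7 cells preincubated 1 h with drug at 0, 1, 5 or 10 μg/mL, then co-treated with 100 ng/mL LPS at 37 °C for 24 h. Culture medium mixed 1:1 with Griess reagent (1% sulfanilamide, 0.1% naphthyl ethylenediamine, 5% phosphoric acid), 10 min at room temperature, absorbance 540 nm against a nitrite standard curve.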
A general note: The Griess reaction detects nitrite, a stable product of nitric oxide.

Data set [3] concerns Mus musculus. The data set can be described thus: Antiinflammatory activity in ICR mouse assessed as inhibition of carrageenan-induced decrease in CAT activity in liver at 5 mg/kg, ip administered 30 mins before carrageenan challenge measured after 5 hrs. In kind it is functional, organism-based. Also on record: dose 5 mg/kg. The method in brief:
(§2)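 Liver catalase, SOD and GPx activities determined 5 h after intrapaw carrageenan in ICR mice given drug i.p. 30 min beforehand. Indomethacin 10 mg/kg as positive control.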

Data set [4] is described as follows: Cytotoxicity against human breast cancer cells. In kind it is functional, cell-based. Particulars: Cancer cell lines.
The next data set deals with PBMC. The data set is described as follows: Cytotoxicity against human PBMC. In kind it is cell-based.
In data set [5] the test system is Mus musculus. The data set can be described thus: Antiinflammatory activity in ICR mouse assessed as inhibition of carrageenan-induced TNFalpha level in paw serum at 5 to 10 mg/kg, ip administered 30 mins before carrageenan challenge measured after 5 hrs by ELISA. For orientation: The carrageenan paw model is a standard test of acute inflammation.
Data set [6] has as its system Mus musculus. The data set can be described thus: Antiinflammatory activity in ICR mouse assessed as inhibition of carrageenan-induced malondialdehyde level in paw serum at 1 mg/kg, ip administered 30 mins before carrageenan challenge measured after 5 hrs by TRARS method. In kind it is functional, organism-based. Also on record: dose 1 mg/kg. The essentials: (§3)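 Carrageenan (1%, 50 μL intraplantar) given to ICR mice 30 min after i.p. dosing; right hind paws dissected at end and kept at −80 °C. Malondialdehyde measured by thiobarbituric acid reaction under acidic high-temperature conditions, red TBARS complex read at 532 nm.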

Data set [7] in a line: Cytotoxicity against human leukemia cells. In kind it is functional, cell-based. The note with it: Leukemia cell.
The subject of data set [8] is Mus musculus. The data set is described as follows: Antiinflammatory activity in ICR mouse assessed as inhibition of carrageenan-induced neutrophil infiltration in paw at 10 mg/kg, ip administered 30 mins before carrageenan challenge. In kind it is functional, organism-based. On the set-up: dose 10 mg/kg.
In data set [9] the test system is Mus musculus. The data set can be described thus: Antiinflammatory activity in ICR mouse assessed as inhibition of carrageenan-induced paw edema at 10 mg/kg, ip administered 30 mins before carrageenan challenge measured after 3 hrs by plethysmometer analysis. In kind it is functional, organism-based. Also on record: dose 10 mg/kg. The method in brief: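 Male ICR mice (n = 6) received saline, indomethacin 10 mg/kg or drug i.p. 30 min before 50 μL of 1% carrageenan in the right hind paw. Paw volume was read by plethysmometer immediately and at 1−5 h. Swelling was expressed as the ratio of right paw volume after carrageenan to volume before.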

Data set [10] has as its system RAW264.7. The data set is described as follows: Antiinflammatory activity in mouse RAW264.7 cells assessed as inhibition of LPS-induced COX2 expression at 5 to 10 ug/ml by Western blotting. In kind it is functional, cell-based. The method in brief: (§4)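 RAW264.7 macrophages in DMEM with 10% FBS were pretreated 1 h with drug (0−10 μg/mL), then co-stimulated with 100 ng/mL LPS for 24 h. Lysates (ice-cold Triton lysis buffer, pH 7.9) were blotted for iNOS or COX-2, with about 30 μg protein per lane and ECL detection. Bands normalized to β-actin, expressed relative to the LPS-only group as 100%.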

The test system of data set [11] is Mus musculus. The data set can be described thus: Antiinflammatory activity in ICR mouse assessed as inhibition of carrageenan-induced nitric oxide level in paw serum at 1 to 10 mg/kg, ip administered 30 mins before carrageenan challenge measured after 5 hrs by Griess method. In kind it is functional, organism-based. The method in brief: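 Mice pretreated i.p. 30 min before intraplantar 1% carrageenan; samples taken 5 h after injection. Homogenates diluted fourfold in water, deproteinized with zinc sulfate to a final 15 mg/mL, centrifuged at 10000g for 5 min. Supernatant mixed 1:1 with Griess reagent, 10 min at room temperature, A540. Nitrite quantified against a sodium nitrite standard curve.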

Data set [12] deals with Mus musculus. The data set can be described thus: Antiinflammatory activity in ICR mouse assessed as inhibition of carrageenan-induced malondialdehyde level in paw at 10 mg/kg, ip administered 30 mins before carrageenan challenge by TRARS method. Also on record: dose 10 mg/kg. In kind it is functional, organism-based. The method in brief: as §3
In data set [13] the test system is Mus musculus. The data set can be described thus: Antiinflammatory activity in ICR mouse assessed as inhibition of carrageenan-induced iNOS protein expression in paw at 10 mg/kg, ip administered 30 mins before carrageenan challenge by Western blotting relative to control. In kind it is functional. Particulars: route intraperitoneal. The essentials: as §1
For orientation: A western blot detects proteins with antibodies after separation by electrophoresis.

For another data set, the system named is HCT-116. The data set is described as follows: Cytotoxicity against human HCT116 cells. In kind it is functional, cell-based.
Data set [14] relates to RAW264.7. The data set can be described thus: Antiinflammatory activity in mouse RAW264.7 cells assessed as inhibition of LPS-induced iNOS expression at 5 to 10 ug/ml by Western blotting. In kind it is functional, cell-based. The essentials:
as §4

Data set [15] deals with RAW264.7. The data set is described as follows: Cytotoxicity against LPS-stimulated mouse RAW264.7 cells assessed as cell viability at 10 ug/ml treated 1 hr before LPS challenge measured after 24 hrs by MTT assay. In kind it is cell-based. The note with it: raw264.7, 24 h. The essentials: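 RAW264.7 cells (2 × 10^5/well) grown 1 day to near confluence, pretreated 1 h with drug (0−10 μg/mL), then co-stimulated with 100 ng/mL LPS for 24 h. After DPBS washes, cells got 0.5 mg/mL MTT for 2 h at 37 °C, then DMSO for 30 min, and absorbance was read at 570 nm.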

Data set [16] relates to Mus musculus. The data set can be described thus: Antiinflammatory activity in ICR mouse assessed as inhibition of carrageenan-induced decrease in SOD activity in liver at 5 mg/kg, ip administered 30 mins before carrageenan challenge measured after 5 hrs. In kind it is functional, organism-based. Also on record: dose 5 mg/kg. The method in brief:
as §2

Data set [17] relates to Mus musculus. The data set can be described thus: Antiinflammatory activity in ICR mouse assessed as inhibition of carrageenan-induced decrease in GPx activity in liver at 5 mg/kg, ip administered 30 mins before carrageenan challenge measured after 5 hrs. In kind it is functional, organism-based. Also on record: dose 5 mg/kg. The essentials: as §2
Data set [18] concerns Mus musculus. The data set is described as follows: Antiinflammatory activity in ICR mouse assessed as inhibition of carrageenan-induced decrease in SOD activity in liver at 10 mg/kg, ip administered 30 mins before carrageenan challenge measured after 5 hrs. In kind it is functional, organism-based. Also on record: dose 10 mg/kg. The essentials:
as §2

Data set [19] relates to Mus musculus. The data set can be described thus: Antiinflammatory activity in ICR mouse assessed as inhibition of carrageenan-induced decrease in GPx activity in liver at 10 mg/kg, ip administered 30 mins before carrageenan challenge measured after 5 hrs. In kind it is functional, organism-based. On the set-up: dose 10 mg/kg. The method in brief:
as §2

Data set [20] has as its system Mus musculus. The data set can be described thus: Antiinflammatory activity in ICR mouse assessed as inhibition of carrageenan-induced TNFalpha level in paw serum at 10 mg/kg, ip administered 30 mins before carrageenan challenge measured after 5 hrs by ELISA. Also on record: dose 10 mg/kg. In kind it is functional, organism-based. The essentials:
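ICR mice (n = 6) dosed i.p. 30 min before intraplantar 1% carrageenan; blood collected at sacrifice and stored at −80 °C. Serum TNF-α quantified by commercial ELISA, reported in pg/mL from the standard-curve regression. Indomethacin 10 mg/kg as reference.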

The subject of data set [21] is Mus musculus. The data set can be described thus: Antiinflammatory activity in ICR mouse assessed as inhibition of carrageenan-induced malondialdehyde level in paw serum at 10 mg/kg, ip administered 30 mins before carrageenan challenge measured after 5 hrs by TRARS method. In kind it is functional, organism-based. On the set-up: dose 10 mg/kg. The essentials: as §3

Data set [22] relates to Mus musculus. The data set can be described thus: Antiinflammatory activity in ICR mouse assessed as inhibition of carrageenan-induced decrease in CAT activity in liver at 10 mg/kg, ip administered 30 mins before carrageenan challenge measured after 5 hrs. In kind it is functional, organism-based. On the set-up: dose 10 mg/kg. The essentials: as §2

For the compound `C=C[C@](C)(O)CC[C@@H]1[C@@]2(C)CCCC(C)(C)[C@@H]2CC[C@@]1(C)O` [SCLAREOL], the inhibition in vivo at 10 mg/kg is 70.3% in the data set with Mus musculus [1] and 69.6% in the data set with Mus musculus [13]. Also, the inhibition result with RAW264.7 [2] is “Dose-dependent effect”. Also, the inhibition result with Mus musculus [3], with Mus musculus [5], in the data set on Mus musculus [6], in the data set on Mus musculus [8], in the data set with Mus musculus [9] and in the data set on RAW264.7 [10] was “Active” in each case. Also, the inhibition entry in the data set on Mus musculus [11], in the data set on Mus musculus [12], in the data set with RAW264.7 [14], in the data set with Mus musculus [16] and with Mus musculus [17] was “Active” each time. Also, the IC50 in [4] is 7 µg/mL (≈ 22.7 µM); in the data set on PBMC it was 10.7 µg/mL (≈ 34.7 µM); in [7] it was 6 µg/mL (≈ 19.4 µM); with HCT-116, 10.6 µg/mL (≈ 34.4 µM). Further, the Activity result with RAW264.7 [15] is “Non-toxic”.

For the compound `COc1ccc2c(c1)c(CC(=O)O)c(C)n2C(=O)c1ccc(Cl)cc1` [INDOMETHACIN], the inhibition entry in the data set on Mus musculus [18], with Mus musculus [19], in the data set with Mus musculus [20], with Mus musculus [21], in the data set on Mus musculus [8] and with Mus musculus [22] was “Active” throughout. In addition, in the data set with Mus musculus [9], the inhibition result is “Active”. Moreover, the results for the inhibition in vivo at 10 mg/kg in the data set on Mus musculus [1] and in the data set on Mus musculus [13] were 58.1% and 61.5%, respectively.
